Data taken from ChEMBL document CHEMBL1154716, “Synthesis of some new S-triazine based chalcones and their derivatives as potent antimicrobial agents” (2010).
In brackets after ≈: the same amount, converted by molar mass. Activity calls are given as the source filed them. No cut-off for these calls is given here.

Columns and labels:
Enterobacter cloacae [1] = assay: Antimicrobial activity against Enterobacter cloacae at 1 umol/spot after 18 hrs by TLC-bioautographic method; type: functional
Summary of the method: (§1)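 TLC bioautography. Samples are spotted on silica gel TLC plates, then sprayed with bacteria (1.0 × 10^5 cfu/ml) in tryptic soy broth. Plates are incubated 18 h at 37 C and sprayed with 3% aqueous p-iodonitrotetrazolium violet. After a further 3 h, growth is stopped with 70% EtOH. White zones on a pink background are scored as inhibition-zone diameter with standard errors.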

Listeria monocytogenes [2] = assay: Antimicrobial activity against Listeria monocytogenes after 24 hrs by microdilution technique; type: functional
Summary of the method: (§2)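 Broth microdilution in LB medium. Inoculum is 1.0 × 10^4 cfu per well, from a saline-adjusted suspension of 1.0 × 10^5 cfu/ml. Compounds are dissolved in DMSO. Incubated 24 h at 28 C. MIC is the lowest concentration with no visible growth under a binocular microscope. MBC is read by subculture into fresh broth for 72 h, with no growth taken as 99.5% kill. OD is read at 655 nm.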

Pseudomonas aeruginosa [3] = assay: Antimicrobial activity against Pseudomonas aeruginosa at 1 umol/disk after 24 hrs by disk diffusion assay; type: functional
Summary of the method: (§3)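 Disc diffusion on 4 mm filter discs. Bacteria are grown overnight in LB at 28 C, then adjusted in saline to 1.0 × 10^5 cfu/ml. The suspension is mixed into top agar over peptone agar plates. Plates are incubated 24 h at 28 C, and growth-inhibition zone diameter is measured. Streptomycin and ampicillin controls are applied from a 1 mg/ml stock. Tests are done in duplicate.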

Escherichia coli [4] = assay: Antimicrobial activity against Escherichia coli at 1 umol/disk after 24 hrs by disk diffusion assay; type: functional; summary of the method: as §3
Bacillus cereus [5] = assay: Antimicrobial activity against Bacillus cereus at 1 umol/disk after 24 hrs by disk diffusion assay; type: functional; summary of the method: as §3
Salmonella typhimurium [6] = assay: Antimicrobial activity against Salmonella Typhimurium at 1 umol/spot after 18 hrs by TLC-bioautographic method; type: functional; summary of the method: as §1
Staphylococcus aureus [7] = assay: Antimicrobial activity against Staphylococcus aureus at 1 umol/disk after 24 hrs by disk diffusion assay; type: functional; summary of the method: as §3
Listeria monocytogenes [8] = assay: Antimicrobial activity against Listeria monocytogenes at 1 umol/spot after 18 hrs by TLC-bioautographic method; type: functional; summary of the method: as §1
Listeria monocytogenes [9] = assay: Antimicrobial activity against Listeria monocytogenes at 10 ug/disk after 24 hrs by disk diffusion assay; type: functional; summary of the method: as §3
Bacillus cereus [10] = assay: Antimicrobial activity against Bacillus cereus at 10 ug/disk after 24 hrs by disk diffusion assay; type: functional; summary of the method: as §3
Escherichia coli [11] = assay: Antimicrobial activity against Escherichia coli at 10 ug/disk after 24 hrs by disk diffusion assay; type: functional; summary of the method: as §3
Enterobacter cloacae [12] = assay: Antimicrobial activity against Enterobacter cloacae at 10 ug/disk after 24 hrs by disk diffusion assay; type: functional; summary of the method: as §3
Salmonella typhimurium [13] = assay: Antimicrobial activity against Salmonella Typhimurium at 1 umol/disk after 24 hrs by disk diffusion assay; type: functional, organism-based; conditions: Salmonella enterica subsp. enterica serovar Typhimurium; summary of the method: as §3
Pseudomonas aeruginosa [14] = assay: Antimicrobial activity against Pseudomonas aeruginosa at 1 umol/spot after 18 hrs by TLC-bioautographic method; type: functional; summary of the method: as §1
Staphylococcus aureus [15] = assay: Antimicrobial activity against Staphylococcus aureus at 10 ug/disk after 24 hrs by disk diffusion assay; type: functional; summary of the method: as §3
Escherichia coli [16] = assay: Antimicrobial activity against Escherichia coli at 1 umol/spot after 18 hrs by TLC-bioautographic method; type: functional; summary of the method: as §1
Micrococcus flavus [17] = assay: Antimicrobial activity against Micrococcus flavus at 10 ug/disk after 24 hrs by disk diffusion assay; type: functional; conditions: read-out: IZ; summary of the method: as §3
Escherichia coli [18] = assay: Antimicrobial activity against Escherichia coli after 24 hrs by microdilution technique; type: functional; summary of the method: as §2
Micrococcus flavus [19] = assay: Antimicrobial activity against Micrococcus flavus at 1 umol/spot after 18 hrs by TLC-bioautographic method; type: functional; summary of the method: as §1
Pseudomonas aeruginosa [20] = assay: Antimicrobial activity against Pseudomonas aeruginosa at 10 ug/disk after 24 hrs by disk diffusion assay; type: functional; summary of the method: as §3
Pseudomonas aeruginosa [21] = assay: Antimicrobial activity against Pseudomonas aeruginosa after 24 hrs by microdilution technique; type: functional; summary of the method: as §2
Salmonella typhimurium [22] = assay: Antimicrobial activity against Salmonella Typhimurium at 10 ug/disk after 24 hrs by disk diffusion assay; type: functional, organism-based; conditions: Salmonella enterica subsp. enterica serovar Typhimurium; summary of the method: as §3
Enterobacter cloacae [23] = assay: Antimicrobial activity against Enterobacter cloacae at 1 umol/disk after 24 hrs by disk diffusion assay; type: functional; summary of the method: as §3
Micrococcus flavus [24] = assay: Antimicrobial activity against Micrococcus flavus after 24 hrs by microdilution technique; type: functional; summary of the method: as §2
Listeria monocytogenes [25] = assay: Antimicrobial activity against Listeria monocytogenes at 1 umol/disk after 24 hrs by disk diffusion assay; type: functional; summary of the method: as §3
Staphylococcus aureus [26] = assay: Antimicrobial activity against Staphylococcus aureus at 1 umol/spot after 18 hrs by TLC-bioautographic method; type: functional; summary of the method: as §1
Bacillus cereus [27] = assay: Antimicrobial activity against Bacillus cereus at 1 umol/spot after 18 hrs by TLC-bioautographic method; type: functional; summary of the method: as §1
Enterobacter cloacae [28] = assay: Antimicrobial activity against Enterobacter cloacae after 24 hrs by microdilution technique; type: functional; summary of the method: as §2
Bacillus cereus [29] = assay: Antimicrobial activity against Bacillus cereus after 24 hrs by microdilution technique; type: functional; summary of the method: as §2
Salmonella typhimurium [30] = assay: Antimicrobial activity against Salmonella Typhimurium after 24 hrs by microdilution technique; type: functional, Salmonella enterica subsp. enterica serovar Typhimurium; summary of the method: as §2
Micrococcus flavus [31] = assay: Antimicrobial activity against Micrococcus flavus at 1 umol/disk after 24 hrs by disk diffusion assay; type: functional; summary of the method: as §3
Staphylococcus aureus [32] = assay: Antimicrobial activity against Staphylococcus aureus after 24 hrs by microdilution technique; type: functional; summary of the method: as §2
[33] = Salmonella enterica subsp. enterica serovar Typhimurium

Row | Compound | inhibition zone (IZ) (Enterobacter cloacae [1]) | MBC (Listeria monocytogenes [2]) | MIC (Listeria monocytogenes [2]) | inhibition zone (IZ) (Pseudomonas aeruginosa [3]) | inhibition zone (IZ) (Escherichia coli [4]) | inhibition zone (IZ) (Bacillus cereus [5]) | inhibition zone (IZ) (Staphylococcus aureus [7]) | inhibition zone (IZ) (Listeria monocytogenes [8]) | inhibition zone (IZ) (Listeria monocytogenes [9]) | inhibition zone (IZ) (Bacillus cereus [10]) | inhibition zone (IZ) (Enterobacter cloacae [12]) | inhibition zone (IZ) (Salmonella typhimurium [13]) | inhibition zone (IZ) (Pseudomonas aeruginosa [14]) | inhibition zone (IZ) (Staphylococcus aureus [15]) | inhibition zone (IZ) (Escherichia coli [16]) | zone of inhibition at 10 µg/disc (Micrococcus flavus [17]) | MBC (Escherichia coli [18]) | MIC (Escherichia coli [18]) | inhibition zone (IZ) (Micrococcus flavus [19]) | inhibition zone (IZ) (Pseudomonas aeruginosa [20]) | further results
1 | Nc1nc(-c2ccc(Nc3nc(Nc4ccccc4)nc(Nc4ccccc4)n3)cc2)cc(-c2ccco2)n1 | 0.08 millimeter | 780 µM (≈ 401 µg/mL) | 780 µM (≈ 401 µg/mL) | inactive | 0.05 millimeter | inactive | inactive | 0.08 millimeter | inactive | inactive | inactive | inactive | inactive | inactive | 0.08 millimeter | 6 mm | 390 µM (≈ 200 µg/mL) | 195 µM (≈ 100 µg/mL) | 0.07 millimeter | inactive | inhibition zone (IZ) (Salmonella typhimurium [6]; [33]): inactive; zone of inhibition at 10 µg/disc (Escherichia coli [11]; read-out: IZ): 10 mm; MBC (Pseudomonas aeruginosa [21]): 780 µM (≈ 401 µg/mL); MIC (Pseudomonas aeruginosa [21]): 780 µM (≈ 401 µg/mL); inhibition zone (IZ) (Salmonella typhimurium [22]): inactive; inhibition zone (IZ) (Enterobacter cloacae [23]): inactive; MBC (Micrococcus flavus [24]): 390 µM (≈ 200 µg/mL); MIC (Micrococcus flavus [24]): 195 µM (≈ 100 µg/mL); inhibition zone (IZ) (Listeria monocytogenes [25]): inactive; inhibition zone (IZ) (Staphylococcus aureus [26]): 0.06 millimeter; inhibition zone (IZ) (Bacillus cereus [27]): inactive; MBC (Enterobacter cloacae [28]): 390 µM (≈ 200 µg/mL); MIC (Enterobacter cloacae [28]): 195 µM (≈ 100 µg/mL); MBC (Bacillus cereus [29]): 390 µM (≈ 200 µg/mL); MIC (Bacillus cereus [29]): 195 µM (≈ 100 µg/mL); MBC (Salmonella typhimurium [30]; Salmonella enterica): 390 µM (≈ 200 µg/mL); MIC (Salmonella typhimurium [30]; Salmonella enterica): 195 µM (≈ 100 µg/mL); inhibition zone (IZ) (Micrococcus flavus [31]): 0.03 millimeter; MBC (Staphylococcus aureus [32]): 390 µM (≈ 200 µg/mL); MIC (Staphylococcus aureus [32]): 195 µM (≈ 100 µg/mL)
2 | CC(=O)N1N=C(c2ccc(Nc3nc(Nc4ccccc4)nc(Nc4ccccc4)n3)cc2)CC1c1ccco1 (stereo not given) | 0.09 millimeter | inactive | 756 µM (≈ 401 µg/mL) | inactive | inactive | inactive | inactive | 0.08 millimeter | inactive | inactive | inactive | inactive | inactive | inactive | inactive | 10 mm | 756 µM (≈ 401 µg/mL) | 378 µM (≈ 201 µg/mL) | inactive | inactive | inhibition zone (IZ) (Salmonella typhimurium [6]): 0.09 millimeter; inhibition zone (IZ) (Escherichia coli [11]): inactive; MBC (Pseudomonas aeruginosa [21]): 756 µM (≈ 401 µg/mL); MIC (Pseudomonas aeruginosa [21]): 756 µM (≈ 401 µg/mL); inhibition zone (IZ) (Salmonella typhimurium [22]): inactive; inhibition zone (IZ) (Enterobacter cloacae [23]): inactive; MBC (Micrococcus flavus [24]): 756 µM (≈ 401 µg/mL); MIC (Micrococcus flavus [24]): 378 µM (≈ 201 µg/mL); inhibition zone (IZ) (Listeria monocytogenes [25]): inactive; inhibition zone (IZ) (Staphylococcus aureus [26]): 0.07 millimeter; inhibition zone (IZ) (Bacillus cereus [27]): inactive; MBC (Enterobacter cloacae [28]): inactive; MIC (Enterobacter cloacae [28]): 756 µM (≈ 401 µg/mL); MBC (Bacillus cereus [29]): 756 µM (≈ 401 µg/mL); MIC (Bacillus cereus [29]): 378 µM (≈ 201 µg/mL); MIC (Salmonella typhimurium [30]; Salmonella enterica): 756 µM (≈ 401 µg/mL); MBC (Salmonella typhimurium [30]; [33]): inactive; inhibition zone (IZ) (Micrococcus flavus [31]): 0.05 millimeter; MBC (Staphylococcus aureus [32]): 756 µM (≈ 401 µg/mL); MIC (Staphylococcus aureus [32]): 756 µM (≈ 401 µg/mL)
